MT stabilizer – microtubule stabilizers in HeLa cells; % tubulin-high responders, % at 10 µM; 200,000 compounds, 0.83% hits; HeLa tubulin immunostaining HCS, 24 h; share of cells brighter than vehicle mean+2SD;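 active = plate Z-score above 3 for both tubulin-high and condensed-nucleus cell shares, with cell loss under 80%, at 10 µM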;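 note: anti alpha tubulin signal scored within the nucleus-defined area of each cell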
Autophagy HCS – autophagy modulation, high-content screen | MEF GFP-LC3 puncta imaging; test concentration mostly 10 µM | calls only at 10 µM (by protocol) | 190,000 compounds, 0.98% hits | AID 463193;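 active = percentage of spot-positive cells more than 3 SD above its plate mean, without a fluorescence outlier flag or 80% toxicity; inconclusive = no clear call, values can overlap the other calls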;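 note: spot-positive cell cutoff set from DMSO-treated cells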
Dynein transport – dynein cargo transport inhibition; 220,000 compounds, 0.47% hits; 3617.4 mouse cells, GR-EGFP nuclear translocation imaging; test concentration mostly 20 µM; stimulated with dexamethasone, 1 µM; stronger effect = lower value; z-score, hits read low;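 active = plate z-score of nuclear minus cytoplasmic receptor signal below a set negative limit, without overly bright fluorescence or cell loss, cut at about -3.5 in these data, passing the limit was not always enough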;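 note: z-score of nuclear minus cytoplasmic ring GR-EGFP intensity difference per well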
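Schedule: 48 h induction, then 1 h compound, then 30 min agonist, 37 °C. Buffer or medium: tetracycline-free induction medium containing charcoal-stripped FBS. Reagent: 1.0 µM final dexamethasone stimulus. Evaluation: nuclear versus cytoplasmic GR-EGFP signal, averaged per well. Signal: high-content fluorescence imaging after fixation.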
Hsp70 act – transcriptional activators of Hsp70. HeLa Hsp70 promoter luciferase reporter, luminescence; scaled: vehicle 0, proteasome-inhibitor control 100%. activation, % at 10 µM. 200,000 compounds, 0.04% hits. AID 1203;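 active = activation above the mean across all tested compounds plus 3 SD, cutoff set per campaign, cut at about 5.5% in these data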;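 note: 100% = MG132 at 30 µM as the positive control and 0% = DMSO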
b-catenin transl – beta-catenin nuclear translocation modulation | HeLa beta-catenin nuclear translocation, immunofluorescence imaging | nuclear translocation activity, % at 5 µM | 190,000 compounds, 0.3% hits | AID 1665;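 active = nuclear translocation activity above 50% at 5 µM, with a well cell count of 50 or more; inconclusive = wells under 50 cells across six images, flagged as toxic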;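 note: per-cell ratio of nuclear to cytoplasmic median beta-catenin stain intensity; plate controls were DMSO negative control for no effect and GSK-3 inhibitor IX positive control for full effect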
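Read-out: Nuclear/cytoplasmic beta-catenin signal ratio, % activation | Assay system: Human HeLa cell line | Times: 24 h compound exposure at 37°C, 5% CO2 | Signal: Fluorescence imaging of beta-catenin antibody stain plus DAPI | Dosing: 5 µM primary, 0.02–20 µM confirmation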
Active calls of the source: *; i = inactive; u = inconclusive; x = no result shown; + = active, no number. The list is not random: actives were taken first. Their share in the collection is about 2.1%.

SMILES	MT stabilizer	Autophagy HCS	Dynein transport	Hsp70 act	b-catenin transl
COc1ccc(-c2nnnn2-c2ccccc2OC)cc1	19.9*	i	-0.378	-0.2	1.6
Cc1ccc(CNS(=O)(=O)c2ccccc2[N+](=O)[O-])cc1	2.2	i	0.8	-0.3	-0.3
Cc1ccc2c(c1)S/C(=C/c1ccc[n+](C)c1)N2CCO	3.5	i	-0.634	-0.3	x
CCOc1ccccc1N=CC1=C(O)CC(c2ccccc2)CC1=O (stereo not drawn)	2.2	i	1.42	-0.2	0.2
COc1ccc(CCN(C)C(=O)CSc2nnnn2C)cc1OC	1.7	i	-0.446	-0.2	-2.6
Nc1cc(=O)[nH]n1C1CCCCC1	2.5	+	1.55	-0.1	-2.3
O=C(Nc1ccc(Cc2ccncc2)cc1)c1ccc(Br)o1	2.9	+	0.029	-0.1	1.8
COC(=O)c1cc(=O)n(Cc2ccc3c(c2)OCO3)c(=Nc2ccccc2)s1	5.2	i	-3.52*	-0.4	2.6
O=[N+]([O-])c1ccc(O)c(C(C#Cc2ccccc2)N2CCOCC2)c1 (stereo not drawn)	x	x	-1.07	x	0.1
COc1ccccc1/C=C/C1(C(=O)NC2CCCC2)CC(=O)N1c1ccc(C)cc1 (stereo not drawn)	7.4	i	1.35	0.0	17.9
Cn1c(=O)cc(NCCc2ccccc2)[nH]c1=O	26.3*	i	-0.389	-0.3	x
Cc1ccc(C(=O)CC2(O)C(=O)N(C)c3ccccc32)o1 (stereo not drawn)	6.8	+	0.28	0.3	x
CCOc1cc2[nH]c(=S)n(C3CC3)c(=O)c2cc1OCC	2.7	i	-0.925	-0.2	-5.3
C=CCCC(=O)Nc1nc(C)c(-c2csc(Nc3ccc(Cl)cc3Cl)n2)s1	34.6	i	0.57	-0.1	20.7
O=C(CCn1cnc2ccccc2c1=O)Nc1nc(-c2ccc(Br)cc2)cs1	4.7	i	0.259	-0.6	1.8
COc1cccc(C2=CC(c3ccccc3)n3nnnc3N2)c1 (stereo not drawn)	31.9*	i	-0.984	0.0	x
C/C(=N\NC(=O)CC1(C)OCCO1)c1cccs1	2.3	+	-0.868	-0.1	-2.8
COCC(=O)Nc1ccccc1-c1ccccc1	3.7	i	1.46	-0.2	-4.0
CN(c1ccccc1)S(=O)(=O)c1cccc(NC(=O)c2ccc3ncsc3c2)c1	x	x	0.132	x	-0.7
CC1CCCCN1CCNC(=O)Cn1nc(-c2ccccc2)ccc1=O (stereo not drawn)	3.8	+	-0.689	-0.3	x
Cc1ccccc1NC(NC(=O)OCCn1c([N+](=O)[O-])cnc1C)C(Cl)(Cl)Cl (stereo not drawn)	4.1	i	-0.077	-0.3	-2.7
COc1ccc(C2=CC(=O)OC(C)(c3ccccc3)O2)cc1 (stereo not drawn)	9.8*	i	-0.432	-0.3	51.4*
Cc1ccc(OC(=O)c2cc(C)nn2C(C)(C)C)cc1	x	x	0.42	x	-1.6
O=C(CNC(=S)N(Cc1ccccc1)Cc1ccccc1F)NCc1ccccc1	2.4	i	1.46	-0.2	-2.8
Cc1oc(C)c2c(=O)ccc3c(c12)OC(N)=C(C#N)C3c1ccccc1 (stereo not drawn)	6.2	+	-0.77	-0.1	1.1
SMILES	MT stabilizer	Autophagy HCS	Dynein transport	Hsp70 act	b-catenin transl
N#CC1=C2SCC(O)(c3ccccc3)N2C(=O)CC1c1ccccc1F (stereo not drawn)	47.3*	i	1.42	0.1	x
CCN(CC)C(=O)CSc1ncccc1-c1nc2ccccc2[nH]1	3.6	i	-0.712	-0.1	-2.3
COc1ccc(S(=O)(=O)Nc2cc3c4c(oc3c3ccccc23)CC(C)(C)CC4=O)cc1	20.0*	i	-1.43	-0.3	1.0
CCOC(=O)c1c(CN2CCN(C)CC2)oc2ccc(OC)cc12	4.1	i	-0.0853	0.2	-0.4
C=CCCC(=O)Nc1nc(C)c(-c2csc(Nc3cc(Cl)ccc3OC)n2)s1	54.1*	i	0.273	-0.3	4.4
Brc1ccc(C2=Nn3c(nnc3-c3n[nH]c4c3CCC4)SC2)cc1	34.0*	i	-0.381	0.2	146.3*
Cc1ccc(C(=O)N/C(=C\c2ccc(-c3cccc([N+](=O)[O-])c3)o2)C(=O)NC(C)(C)C)cc1	3.7	i	-0.221	-0.2	-2.4
Cc1ccc(S(=O)(=O)/N=C(/Nc2nc(C)cc(C)n2)N2CCOCC2)cc1	1.7	i	0.529	0.0	-6.3
CC(C)Cn1c(C(C)C)nc([N+](=O)[O-])c1S(=O)(=O)c1ccc(F)cc1	5.1	i	-3.72*	0.4	-0.8
O=C(/C=C/c1ccccc1)c1ccccc1	4.5	i	-0.828	0.0	-3.6
O=C(CSCc1ccc([N+](=O)[O-])cc1)Nc1ccccc1C(=O)O	1.0	i	-0.996	-0.1	-6.0
CSc1nc(N(C)NC(=O)c2ccc(F)cc2)c2ccccc2n1	33.2*	i	-0.499	-0.1	2.6
COc1ccc(OC)c(Nc2nc3nonc3nc2N2CCCC(C)C2)c1 (stereo not drawn)	1.9	+	-0.345	-0.4	3.5
CN1/C(=C\C=C(/C#N)C(=O)Nc2ccc(Cl)cc2)C(C)(C)c2ccccc21	1.8	+	-0.0989	-0.1	-0.5
COc1ccc(-n2c(Cc3cccn3C)nnc2SCC(=O)NCc2ccccc2Cl)cc1	3.9	+	1.2	-0.4	-0.1
Cc1nn(-c2ccccc2)c(C)c1/C=N/NC(=O)c1ccccc1NS(=O)(=O)c1cccs1	2.5	i	-0.682	0.0	2.8
O=C(O)CCC(=O)Nc1ccc(Br)cc1C(=O)c1ccc(Cl)cc1	x	x	0.253	x	-1.4
O=C(N/N=C/c1cccs1)c1cc(-c2cccc3ccccc23)n[nH]1	19.6	i	-0.844	0.0	120.3*
COc1ccc(-c2n(CC(=O)OC3CC(C)CCC3C(C)C)c3ccccc3[n+]2C)cc1 (stereo not drawn)	5.6	+	0.976	0.3	2.6
CN1/C(=C/C(=O)c2ccc(Cl)cc2)Sc2cc3c(cc21)OCO3	2.5	+	-0.577	-0.1	3.7
CCCCCCc1cc2cc(C(=O)Nc3ccc(OC)cc3)c(=O)oc2cc1O	2.1	+	0.473	-0.1	-0.3
CCOC(=O)/C(=C\c1ccccc1)C(=O)c1cc(C(C)=O)c(Nc2ccccc2)s1	7.1	+	-0.353	-0.1	x
COc1cccc(NC(=O)C(c2ccccc2)N2CCNC(=O)C2)c1 (stereo not drawn)	1.5	i	0.445	0.1	-1.1
COc1ccc(N2C(N)=C(C#N)C(c3cccnc3)C3=C2CC(C)(C)CC3=O)cc1 (stereo not drawn)	50.0*	i	-0.284	0.5	1.7

Source: PubChem
